Experimental data: ChEMBL document CHEMBL4049424, “Hydroxypyridinone and 5-Aminolaevulinic Acid Conjugates for Photodynamic Therapy” (J Med Chem, 2017)

Columns and labels:
[1] = Drug metabolism in human doxorubicin resistant MCF7/R cells assessed as formation of protoporphyrin 9 after 6 hrs by fluorescence spectrometer; assay type: ADME, cell-based; conditions: mcf7r
Summary of the method: (§1)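 MCF-7R monolayers exposed 6 h at 37 °C to ALA, conjugates or ALA hexyl/octyl esters at 1–100 μM in serum-free medium. PpIX emission at 635 nm (405 nm excitation; spectra 600–750 nm) read in wells. Untreated controls subtracted; mean of triplicates in arbitrary units.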

[2] = Drug metabolism in human KB cells assessed as protoporphyrin 9 formation at 500 uM preincubated for 1 hr at 4 degC followed by compound washout and subsequent incubation for 4 hrs at 37 degC by fluorescence spectrometer; assay type: ADME, cell-based
Summary of the method: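 KB cells exposed 1 h to 500 μM prodrug in clear medium at either 4 °C or 37 °C, plates foil-wrapped. Compound then removed, PBS rinse, fresh medium, both plates 4 h at 37 °C. PpIX read in wells at 405/635 nm after subtracting untreated wells.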

KB [3] = assay: Phototoxicity in human KB cells assessed as reduction in cell viability preincubated for 4 hrs followed by irradiation with blue light at 2.5 J/cm2 and subsequent incubation for 18 hrs measured after 24 hrs post treatment by MTT assay; assay type: functional; conditions: for CC50: light or radiation study, read-out: LD50 (the source's name)
Summary of the method: (§2)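 Cells seeded ~5 × 10^4 per well, grown 48 h, washed with PBS, then 4 h with compound (five concentrations within 1–100 μM, triplicate, three untreated control wells per plate). Irradiated with blue light, peak ~420 nm, 2.5 J/cm². Medium replaced, cells kept a further 18 h. MTT read at A570 24 h after treatment; survival expressed as percentage of control. LD50 taken from two sets of experiments.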

MCF7 = assay: Phototoxicity in human MCF7 cells assessed as reduction in cell viability preincubated for 4 hrs followed by irradiation with blue light at 2.5 J/cm2 and subsequent incubation for 18 hrs measured after 24 hrs post treatment by MTT assay; assay type: functional; conditions: for CC50: MCF7, light or radiation study, read-out: LD50 (the source's name); summary of the method: as §2
MCF7R = assay: Phototoxicity in human doxorubicin resistant MCF7/R cells assessed as reduction in cell viability preincubated for 4 hrs followed by irradiation with blue light at 2.5 J/cm2 and subsequent incubation for 18 hrs measured after 24 hrs post treatment by MTT assay; assay type: functional; conditions: for CC50: light or radiation study, read-out: LD50 (the source's name); summary of the method: as §2
KB [4] = assay: Dark toxicity against human KB cells at 200 uM preincubated for 4 hrs followed by compound washout measured after 24 hrs by MTT assay; assay type: cell-based
Summary of the method: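 Dark toxicity in KB cells: 200 μM compound for 4 h with no light, removed, cells kept 24 h. Viability by MTT (2 h, A570 after DMSO solubilisation), given as % of untreated controls. Triplicate.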

[5] = Drug metabolism in human MCF7 cells assessed as formation of protoporphyrin 9 preincubated for 2 hrs followed by compound washout measured after 24 hrs by HPLC-based fluorescence analysis; assay type: ADME, cell-based; conditions: mcf7, 24 h
Summary of the method: (§3)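 Cells given ALA or conjugate for 2 h at 37 °C, then fresh medium without compound. At 24 h, lysed in CelLytic (15 min, room temperature), scraped and spun 1800g for 10 min. Supernatant PpIX read by fluorescence at 405/635 nm and normalised per mg protein (BCA). Untreated blanks subtracted.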

[6] = Drug metabolism in human doxorubicin resistant MCF7/R cells assessed as formation of protoporphyrin 9 at 1 to 100 uM after 6 hrs by fluorescence spectrometer; assay type: ADME, cell-based; conditions: mcf7r
Summary of the method: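 Cells seeded ~5 × 10^4 per well and grown 48 h, washed with PBS. Then 6 h at 37 °C with 1–100 μM prodrug in serum-free medium. PpIX fluorescence read with excitation 405 nm and emission 635 nm (scan 600–750 nm, 515 nm long-pass filter). Values are mean intensity in arbitrary units after subtracting no-prodrug control wells. Triplicate.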

KB [7] = assay: Dark toxicity against human KB cells assessed as cell survival at 100 uM after 24 hrs by MTT assay; assay type: cell-based
[8] = Drug metabolism in human KB cells assessed as formation of protoporphyrin 9 at 50 uM after 2 to 24 hrs by fluorescence spectrometer; assay type: ADME, cell-based
Summary of the method: (§4)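 KB monolayers (48 h after seeding ~5×10^4/well) washed, then given prodrug or ALA at 50 μM in serum-free medium at 37 °C. PpIX fluorescence read in wells at 2, 4, 6 and 24 h, excitation 405 nm, emission 635 nm. Untreated wells subtracted for autofluorescence; mean intensity in arbitrary units, triplicate.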

[9] = Drug metabolism in human MCF7 cells assessed as formation of protoporphyrin 9 at 50 uM after 6 hrs by fluorescence spectrometer; assay type: ADME, cell-based; conditions: mcf7, 6 h
Summary of the method: (§5)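 MCF-7 or MCF-7R cells incubated 6 h at 37 °C with 50 μM conjugate, or with 50 μM ALA and HPO as a 1:1 mixture, in serum-free medium. PpIX fluorescence read in wells at 405/635 nm, untreated-well values subtracted, triplicate.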

[10] = Drug metabolism in human KB cells assessed as formation of protoporphyrin 9 at 100 uM after 6 to 24 hrs by fluorescence spectrometer; assay type: ADME, cell-based
Summary of the method: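 Time course in KB cells at 37 °C after 100 μM conjugate, ALA, or 1:1 ALA + HPO mixture in serum-free medium. Well PpIX fluorescence read at 405 nm excitation / 635 nm emission, control autofluorescence subtracted, triplicate means.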

[11] = Drug metabolism in human KB cells assessed as formation of protoporphyrin 9 at 50 uM after 24 hrs by fluorescence spectrometer relative to ALA; assay type: ADME, cell-based; summary of the method: as §4
KB [12] = assay: Phototoxicity in human KB cells assessed as cell survival at 10 uM preincubated for 4 hrs followed by irradiation with blue light at 2.5 J/cm2 and subsequent incubation for 18 hrs measured after 24 hrs post treatment by MTT assay relative to control; assay type: functional; conditions: light or radiation study, read-out: Survival; summary of the method: as §2
[13] = Prodrug conversion in human KB cells assessed as accumulation of ALA at 100 uM after 2 hrs by HPLC-based fluorescence analysis relative to ALA; assay type: ADME, cell-based
Summary of the method: (§6)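 KB or MCF-7R cells incubated 2 h with 100 μM ALA or conjugate, then extracted with CelLytic. Lysate ALA derivatised with acetylacetone/ethanol/water (15/45/40) plus 10% formaldehyde at 100 °C for 10 min. Analysed by C18 HPLC with fluorescence detection (excitation 370 nm, emission 460 nm) against spiked-lysate calibration. Normalised per mg protein.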

[14] = Prodrug conversion in human doxorubicin resistant MCF7/R cells assessed as accumulation of ALA at 100 uM after 2 hrs by HPLC-based fluorescence analysis relative to ALA; assay type: ADME, cell-based; conditions: mcf7r; summary of the method: as §6
[15] = Drug metabolism in human KB cells assessed as formation of protoporphyrin 9 preincubated for 2 hrs followed by compound washout measured after 24 hrs by HPLC-based fluorescence analysis; assay type: ADME, cell-based; summary of the method: as §3
[16] = Drug metabolism in human doxorubicin resistant MCF7/R cells assessed as formation of protoporphyrin 9 preincubated for 2 hrs followed by compound washout measured after 24 hrs by HPLC-based fluorescence analysis; assay type: ADME, cell-based; conditions: mcf7r; summary of the method: as §3
[17] = Drug metabolism in human doxorubicin resistant MCF7/R cells assessed as formation of protoporphyrin 9 at 50 uM after 6 hrs by fluorescence spectrometer; assay type: ADME, cell-based; conditions: mcf7r; summary of the method: as §5
[18] = Drug metabolism in human doxorubicin resistant MCF7/R cells assessed as formation of protoporphyrin 9 at 100 uM after 6 hrs by fluorescence spectrometer; assay type: ADME, cell-based; conditions: mcf7r; summary of the method: as §1
[19] = Dark toxicity against human KB cells assessed as cell survival at 100 uM after 4 hrs by MTT assay; assay type: cell-based; conditions: read-out: Survival
Summary of the method: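 Cells seeded ~5 × 10^4 per well, grown 48 h, washed with PBS, then exposed to compound in medium for 4 h without irradiation. Incubation then continued for 24 h after prodrug removal. Viability by MTT (1 mg/mL, 2 h), formazan dissolved in DMSO, A570, expressed as percentage of untreated control wells on the same plate. Triplicate.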

KB [20] = assay: Dark toxicity against human KB cells preincubated for 4 hrs followed by compound washout measured after 24 hrs by MTT assay; assay type: cell-based
Summary of the method: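 KB cells seeded ~5×10^4/well, grown 48 h, PBS-washed, then exposed to compound for 4 h without irradiation. Medium replaced and cells kept a further ~24 h. Survival by MTT (1 mg/mL in EMEM, 2 h), formazan dissolved in DMSO, A570, expressed as % of untreated control wells. Triplicate wells.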

[21] = Drug metabolism in human doxorubicin resistant MCF7/R cells assessed as formation of protoporphyrin 9 at 1 to 100 uM after 6 hrs by fluorescence spectrometer relative to ALA; assay type: ADME, cell-based; conditions: mcf7r; summary of the method: as §1

Structure (SMILES) | Drug metabolism [1] | Drug metabolism [2] | Activity (KB [3]) | CC50 (KB [3]) | Activity (MCF7) | CC50 (MCF7) | Activity (MCF7R) | CC50 (MCF7R) | Activity (KB [4]) | Drug metabolism [5] | Flu intensity [6] | Activity (KB [7]) | Drug metabolism [8] | Drug metabolism [9] | Drug metabolism [10] | fold change (FC) [11] | viability at 10 µM (KB [12]) | Drug metabolism [15] | Drug metabolism [16] | Drug metabolism [17] | further results
CCc1c(O)c(=O)ccn1CCCCOC(=O)CCC(=O)CN.Cl | Dose-dependent effect | Metabolite_Detected | Dose-dependent effect | 65.1 µM | Dose-dependent effect | 76.5 µM | Dose-dependent effect | 61.2 µM | Non-Toxic | Metabolite_Detected | 2 to 25 a.u. | Non-Toxic |  |  |  |  |  |  |  |  | 
CCc1c(O)c(=O)ccn1CCCCCCCCOC(=O)CCC(=O)CN.Cl.Cl | Dose-dependent effect | Metabolite_Detected | Dose-dependent effect | 3.1 µM | Dose-dependent effect | 10.9 µM | Dose-dependent effect | 4.2 µM | Non-Toxic | Metabolite_Detected | 2 to 25 a.u. | Non-Toxic | Metabolite_Detected | Metabolite_Detected | Metabolite_Detected | 8 | < 6% | Metabolite_Detected | Metabolite_Detected | Metabolite_Detected | fold change (FC) [13]: 6; fold change (FC) [14]: 6
CCc1c(O)c(=O)ccn1CCOC(=O)CCC(=O)CN.Cl |  |  | Dose-dependent effect | 115 µM | Dose-dependent effect | 124 µM | Dose-dependent effect | 122 µM | Non-Toxic | Metabolite_Detected |  | Non-Toxic |  |  |  |  |  |  |  |  | Drug metabolism [18]: Metabolite_Notdetected
CCc1c(O)c(=O)ccn1CCCCCCCCCCOC(=O)CCC(=O)CN.Cl | Dose-dependent effect | Metabolite_Detected | Dose-dependent effect | 2.3 µM | Dose-dependent effect | 8.1 µM | Dose-dependent effect | 3.9 µM | Non-Toxic | Metabolite_Detected | 2 to 25 a.u. | Non-Toxic | Metabolite_Detected | Metabolite_Detected | Metabolite_Detected | 10.2 | < 6% | Metabolite_Detected | Metabolite_Detected | Metabolite_Detected | fold change (FC) [13]: 8; fold change (FC) [14]: 8
CCCCCCCCOC(=O)CCC(=O)CN |  |  |  |  |  |  |  |  |  |  |  |  |  |  |  |  |  |  |  |  | viability at 4 h, 100 µM [19]: 14%; Activity (KB [20]): Toxic
CNC(=O)c1c(O)c(=O)ccn1CCCCCCOC(=O)CCC(=O)CN.Cl |  |  | Dose-dependent effect | 108 µM | Dose-dependent effect | 113 µM | Dose-dependent effect | 104 µM | Non-Toxic |  |  | Non-Toxic |  |  |  |  |  |  |  |  | Drug metabolism [6]: Metabolite_Notdetected
CCc1c(O)c(=O)ccn1CCCCCCCCCCCCOC(=O)CCC(=O)CN.Cl | Dose-dependent effect | Metabolite_Detected | Dose-dependent effect | 2.5 µM | Dose-dependent effect | 12.9 µM | Dose-dependent effect | 5.5 µM | Non-Toxic | Metabolite_Detected | 2 to 25 a.u. | Non-Toxic | Metabolite_Detected | Metabolite_Detected | Metabolite_Detected | 9.2 | < 6% | Metabolite_Detected | Metabolite_Detected | Metabolite_Detected | 
CCc1c(O)c(=O)ccn1CCCCCCOC(=O)CCC(=O)CN.Cl | Dose-dependent effect | Metabolite_Detected | Dose-dependent effect | 5.2 µM | Dose-dependent effect | 13.4 µM | Dose-dependent effect | 8.1 µM | Non-Toxic | Metabolite_Detected | 2 to 25 a.u. | Non-Toxic |  | Metabolite_Detected | Metabolite_Detected |  |  | Metabolite_Detected | Metabolite_Detected | Metabolite_Detected | fold change (FC) [21]: > 15
CC(O)c1c(O)c(=O)ccn1CCCCCCOC(=O)CCC(=O)CN.Cl (stereo unspecified) |  |  | Dose-dependent effect | 24.1 µM | Dose-dependent effect | 16.6 µM | Dose-dependent effect | 8.4 µM | Non-Toxic |  |  | Non-Toxic |  |  |  |  |  | Metabolite_Detected | Metabolite_Detected |  | fold change (FC) [21]: > 10
